Assay outcomes as filed in PubChem.
hERG rescue: hERG rescue from dofetilide block, primary screen, cell-based, CHO-hERG, FluxOR thallium flux, dofetilide IC70; dofetilide IC70 present; activation (rescue from dofetilide block), less the hit threshold, % at 10 µM; hit rate 0.51% among 310,000;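 active = activation above the mean of controls blocked by dofetilide plus 5 SD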;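 note: thallium influx through hERG after potassium depolarization seen as dye fluorescence rise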
KCNK9 block: KCNK9 potassium channel inhibitors, primary screen, HEK293 cells, thallium flux. hit rate 1.2% among 310,000. B-score at 10 µM. Potassium channel subfamily K member 9 (Homo sapiens), Q9NPC2. FluxOR thallium flux fluorescence; hits give low values;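 active = ratio B-score over 3 SD below the library mean, with starting fluorescence within 5 SD of its mean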;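 note: negative B-score means less thallium flux so channel inhibition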
KCNQ1 act: potentiators or activators of KCNQ1 channel, primary screen, cell-based, thallium flux, high-throughput. Potassium voltage-gated channel subfamily KQT member 1 (Homo sapiens), P51787. CHO-K1 KCNQ1, thallium flux FluxOR fluorescence; hits give high values. B-score at 10 µM. hit rate 0.35% among 310,000. AID 2648, 2010;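 active = fluorescence ratio B-score, a plate-corrected score, at least three library SD, with initial intensity B-score within 5 SD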
Target sequence (P51787 whole entry, looked up): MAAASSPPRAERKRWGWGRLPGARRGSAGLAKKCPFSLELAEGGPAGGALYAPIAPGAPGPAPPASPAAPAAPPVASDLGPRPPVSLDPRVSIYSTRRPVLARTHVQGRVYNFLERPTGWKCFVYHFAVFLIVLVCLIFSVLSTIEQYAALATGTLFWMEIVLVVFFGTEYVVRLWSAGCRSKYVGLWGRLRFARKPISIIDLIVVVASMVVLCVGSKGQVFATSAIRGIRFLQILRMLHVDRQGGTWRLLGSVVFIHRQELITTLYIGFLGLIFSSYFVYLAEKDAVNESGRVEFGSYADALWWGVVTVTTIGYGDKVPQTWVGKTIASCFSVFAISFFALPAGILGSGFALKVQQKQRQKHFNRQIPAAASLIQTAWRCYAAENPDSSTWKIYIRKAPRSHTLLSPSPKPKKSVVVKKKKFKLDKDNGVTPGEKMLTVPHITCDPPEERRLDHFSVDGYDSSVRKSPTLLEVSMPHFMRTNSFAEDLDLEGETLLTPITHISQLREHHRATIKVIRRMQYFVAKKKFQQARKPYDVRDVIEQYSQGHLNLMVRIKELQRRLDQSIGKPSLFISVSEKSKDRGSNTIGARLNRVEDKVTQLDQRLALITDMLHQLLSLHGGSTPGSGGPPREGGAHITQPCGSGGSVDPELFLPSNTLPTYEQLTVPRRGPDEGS
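assay system = KCNQ1-transfected CHO-K1 cells | medium = assay buffer with matched DMSO | probe or stimulus = depolarizing K+/Tl+ stimulus, K2SO4 and Tl2SO4 each 12.5 mM in 5x stock | dosing = single dose | incubation = dye 90 min, compound 20 min, room temperature | detection = kinetic FluxOR fluorescence, 10 s baseline plus 110 s post-stimulus | evaluation = ratio B score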
KCNK3 block: human KCNK3 channel inhibitors, primary screen, CHO cells, FluxOR thallium flux, B-score; hit rate 0.84% among 340,000; B-score at 10 µM; FluxOR fluorescence; hits give low values;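 active = B-score under library mean minus 4 SD, starting fluorescence ratio at most library mean plus 5 SD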;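 note: more negative B-score means stronger inhibition of thallium flux through KCNK3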
KCNQ1 block: inhibitors of human KCNQ1 channel, primary screen, cell-based, thallium flux, high-throughput | Potassium voltage-gated channel subfamily KQT member 1 (Homo sapiens), P51787 | CHO-K1 KCNQ1, FluxOR thallium flux fluorescence; hits give high values | B-score at 10 µM | hit rate 1.3% among 310,000;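 active = compounds whose thallium flux B-score, printed positive for inhibition, exceeds three library SD while starting fluorescence stays within three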;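 note: channel opened by potassium depolarization with thallium stimulus after 20 min compound exposure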
Numbers without * were called inactive; i = inactive; x = not tested or not shown. In the library only some 3.1% were active in any assay of this set; here they are far more common.

SMILES | hERG rescue | KCNK9 block | KCNQ1 act | KCNK3 block | KCNQ1 block
Cc1ccc(S(=O)(=O)NCc2cn3ccccc3n2)c(C)c1 | -1 | i | i | i | i
O=C(O)CCSc1ncnc2sc(-c3ccccc3)cc12 | 6.6* | i | 14* | i | i
CN(C(=O)COC(=O)c1ccc(Br)c([N+](=O)[O-])c1)c1c(N)n(Cc2ccccc2)c(=O)[nH]c1=O | -9 | i | i | i | i
COc1ccc(C(=O)c2sc(Nc3ccccc3)c(C(=O)Nc3ccc(OC)c(OC)c3)c2N)cc1 | -16 | i | i | i | 7*
Cc1ccc(C(=O)NNC(=O)c2ccc(S(=O)(=O)N(C)c3ccccc3)cc2)cc1 | x | x | x | i | x
Cc1ccccc1SCC(=O)Nc1cc(C(F)(F)F)ccc1N1CCOCC1 | -12 | i | i | i | 14*
O=C(COc1ccccc1Cl)Nc1ccc(S(=O)(=O)Nc2ccccn2)cc1 | -6 | i | i | i | i
O=C1ON=C(c2ccccc2)/C1=C/c1ccco1 | -24 | i | i | i | 7*
CC(C)n1c(O)c(N=NC(=O)C2COc3ccccc3O2)c2ccccc21 (stereo not drawn) | 23* | i | i | i | i
COCc1nnc(NC(=O)C2CCN(C(=O)c3ccco3)CC2)s1 | -3 | i | i | i | i
CC(=O)c1ccc(NC(=S)N2c3ccccc3CC2C)cc1 (stereo not drawn) | -12 | i | i | i | i
COc1cccc(CN(c2ccccc2C(=O)O)S(=O)(=O)c2ccc(C)cc2)c1 | x | x | x | i | x
N#C/C(=C(/O)CCl)c1nc2c(s1)CCc1ccccc1-2 | -16 | i | i | i | 6*
CCCCC(CC)C(=O)Nc1ccc(Nc2ccccc2)cc1 (stereo not drawn) | 0 | -6.7* | i | i | i
CCC1CN(C(=O)Nc2ccc(C)cc2)c2cc(C)ccc2O1 (stereo not drawn) | -16 | i | i | i | i
Cc1ccsc1/C=N/NC(=O)c1ccc(Cn2cc(Br)cn2)o1 | -5 | i | i | i | i
CCOC(=O)C1=CN(Cc2ccco2)S(=O)(=O)NC1c1cccc(OC)c1 (stereo not drawn) | x | x | x | i | x
CCN(CC(=O)NCc1ccc(Cl)cc1)C(=O)c1ccc(S(=O)(=O)NCc2ccco2)cc1 | -9 | i | i | i | i
CCCCCCc1nc2c(=O)[nH]c3ccccc3c2o1 | 6.2* | i | i | i | i
O=C(NCCC(c1ccccc1)c1ccccc1)c1cccs1 | -4 | -7* | i | i | i
O=C(Nc1n[nH]c(C(F)(F)F)n1)C1CC1 | 4.7* | i | i | i | i
CC1CCc2c(sc3ncnc(SC(C)C(=O)NCC4CCCO4)c23)C1 (stereo not drawn) | -12 | i | i | i | i
CC1(C)CC(=O)C2=C(C1)OC1=C(C(=O)CC(C)(C)C1)C2c1ccc(O)c([N+](=O)[O-])c1 | -7 | i | i | i | i
COC(=O)c1ccc(CN(c2ccc(C(=O)O)c(O)c2)S(=O)(=O)c2ccc(Cl)c([N+](=O)[O-])c2)cc1 | -18 | i | i | i | 7*
OCCN(Cc1ccccc1)Cc1ccc(C(F)(F)F)cc1 | -6 | -6.9* | i | i | i
CC1CCc2c(C(=O)OCC(=O)Nc3cccc(S(=O)(=O)N4CCCCCC4)c3)csc2C1 (stereo not drawn) | -4 | i | i | i | i
Fc1ccc(N/N=C/c2ccc(N3CCOCC3)cc2)c(F)c1 | -11 | i | i | i | i
CCOC(=O)c1cc(NC(=O)c2cccs2)ccc1N1CCOCC1 | 4.7* | i | i | i | i
Cc1ccc2nc(-c3ccccc3)cc(C(=O)N3CCN(c4ccccc4O)CC3)c2c1 | -35 | i | i | i | 12*
